Source: ChEMBL document CHEMBL2069194, “Synthesis of sulfur containing dihydro-pyrrolo derivatives and their biological evaluation as antioxidants” (Bioorg Med Chem, 2012)
Active and inactive are the calls of the source. The calls are words filed in the database; no cut-off is given here.

How the values were obtained:
[1] = tested on: Radical scavenging activity; assay: Antioxidant activity assessed as reduction of DPPH radical generation at 50 uM incubated for 20 mins at room temperature; format: functional; parameters: scale not given: the % may be the effect or the level left
In short: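 DPPH radical interaction in ethanol, compound final 50 µM (equimolar with DPPH); ethanol as control. Absorbance at 517 nm read after 20 min at room temperature.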

Glycine max = assay: Inhibition of soybean lipoxygenase using sodium linoleate substrate at 100 uM
In short: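 Soybean lipoxygenase (0.2 mL of 1/9 × 10^-4 w/v solution in saline) incubated at room temperature with compound in ethanol and sodium linoleate 100 µM. Conversion to 13-hydroperoxylinoleic acid recorded at 234 nm, compared against caffeic acid 600 µM as standard inhibitor.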

[2] = Antioxidant activity assessed as inhibition of linoleic acid peroxidation at 100 uM by AAPH assay by UV spectrometry; format: functional
In short: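 Linoleic acid dispersion (10 µL of 16 mM) in 0.05 M phosphate buffer pH 7.4 at 37 °C; oxidation started under air by adding 50 µL of 40 mM AAPH, with 10 µL aliquots of compound present. Conjugated diene hydroperoxide formation followed as rise in absorbance at 234 nm; blank run contained same DMSO level.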

SMILES	Activity [1]	inhibition (Glycine max) [%]	inhibition [2] [%]
COC(=O)[C@@H]1N=C(SC(C)C)[C@H]2C(=O)N(c3ccccc3)C(=O)[C@H]21 (relative stereo)	12%	49	89
COC(=O)[C@H]1N=C(SCc2ccccc2)[C@H]2C(=O)N(c3ccccc3)C(=O)[C@H]21 (relative stereo)	11%	73	76
CCCCSC1=N[C@H](C(=O)OC)[C@@H]2C(=O)N(c3ccccc3)C(=O)[C@H]12 (relative stereo)	7%	56	89
Cc1c(C)c2c(c(C)c1O)CCC(C)(C(=O)O)O2 (stereo not drawn)			63
CCCCSC1=N[C@@H](C(=O)OC)[C@@H]2C(=O)N(c3ccccc3)C(=O)[C@H]12 (relative stereo)	11%	91	82
CCCSC1=N[C@H](C(=O)OC)[C@@H]2C(=O)N(c3ccccc3)C(=O)[C@H]12 (relative stereo)	9%	39	86
COC(=O)[C@@H]1N=C(SC)[C@H]2C(=O)N(c3ccccc3)C(=O)[C@H]21 (relative stereo)	26%	51	93
COC(=O)[C@H]1N=C(SC)[C@H]2C(=O)N(c3ccccc3)C(=O)[C@H]21 (relative stereo)	8%		84
CCSC1=N[C@@H](C(=O)OC)[C@@H]2C(=O)N(c3ccccc3)C(=O)[C@H]12 (relative stereo)	11%	81	91
COC(=O)[C@H]1N=C(SC(C)C)[C@H]2C(=O)N(c3ccccc3)C(=O)[C@H]21 (relative stereo)	13%	44	72
CCCSC1=N[C@@H](C(=O)OC)[C@@H]2C(=O)N(c3ccccc3)C(=O)[C@H]12 (relative stereo)	7%	43	86
COC(=O)[C@@H]1N=C(SCc2ccccc2)[C@H]2C(=O)N(c3ccccc3)C(=O)[C@H]21 (relative stereo)	15%	83	98
CC(Cc1ccc(O)c(O)c1)C(C)Cc1ccc(O)c(O)c1 (stereo not drawn)	81%	64	
CCSC1=N[C@H](C(=O)OC)[C@@H]2C(=O)N(c3ccccc3)C(=O)[C@H]12 (relative stereo)	inactive	26	89
